Reference: ChEMBL document CHEMBL4680159, “Novel modified leucine and phenylalanine dipeptides modulate viability and attachment of cancer cells” (2020)
The source made the active and inactive calls. No cut-off for these calls is given here.

Key:
K562 = test: Antiproliferative activity against human K562 cells assessed as growth inhibition measured after 72 hrs by calcein AM dye-based fluorescence assay; format: functional
In short: (§1)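 Cells exposed to three-fold compound dilutions in triplicate for 72 h. Calcein AM then added and live-cell fluorescence read at 485/538 nm (ex/em). GI50 taken from dose-response curves. Values from at least triplicate measurements.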

CCRF-CEM = test: Antiproliferative activity against human CEM cells assessed as growth inhibition measured after 72 hrs by calcein AM dye-based fluorescence assay; format: functional; in short: as §1
G-361 = test: Antiproliferative activity against human G361 cells assessed as growth inhibition measured after 72 hrs by calcein AM dye-based fluorescence assay; format: functional; in short: as §1
HCT-116 [1] = test: Antiproliferative activity against human HCT116 cells assessed as growth inhibition measured after 72 hrs by calcein AM dye-based fluorescence assay; format: functional; in short: as §1
MCF7 = test: Antiproliferative activity against human MCF7 cells assessed as growth inhibition measured after 72 hrs by calcein AM dye-based fluorescence assay; format: functional; in short: as §1
HCT-116 [2] = test: Antiproliferative activity against human HCT-116 cells assessed as increase in cell death at 25 uM measured after 24 hrs by IncuCyte live-cell imaging analysis; format: functional, cell-based
In short: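 HCT-116 cells plated at 10 000 cells/well and exposed to compounds at 25 µM for 24 h. Cell membrane integrity/death followed in real time by live-cell imaging with a Cytotox Red reagent.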

Structure (SMILES)	GI50 (K562)	GI50 (CCRF-CEM)	GI50 (G-361)	GI50 (HCT-116 [1])	GI50 (MCF7)	Activity (HCT-116 [2])
CC(C)C[C@H](NC(=O)c1cc(Cl)ccc1OCc1ccccc1)C(=O)N[C@@H](CC(C)C)C(=O)Nc1ccc(Cl)c(Cl)c1	> 100 µM	56.4 µM				
COc1ccc(NC(=O)[C@H](CC(C)C)NC(=O)[C@H](CC(C)C)NC(=O)c2cc(Cl)ccc2OCc2ccccc2)cc1	68.3 µM	53.2 µM				
O=C(N[C@@H](Cc1ccccc1)C(=O)N[C@@H](Cc1ccccc1)C(=O)Nc1ccc(C(F)(F)F)cc1)c1cc(Cl)ccc1O	5.1 µM	4.7 µM	5.1 µM	4.5 µM	5.6 µM	
CC(C)C[C@H](NC(=O)c1cc(Cl)ccc1OCc1ccccc1)C(=O)Nc1ccc(C(F)(F)F)cc1	> 50 µM	35.4 µM				
CC(C)C[C@H](NC(=O)c1cc(Cl)ccc1O)C(=O)N[C@@H](CC(C)C)C(=O)Nc1ccc(C(F)(F)F)cc1	7.5 µM	6.2 µM	11.5 µM	5.8 µM	5.3 µM	
CC(C)C[C@H](NC(=O)c1cc(Cl)ccc1O)C(=O)N[C@@H](CC(C)C)C(=O)Nc1nccs1	31.1 µM	19.7 µM				
CC(C)C[C@H](NC(=O)c1cc(Cl)ccc1OCc1ccccc1)C(=O)N[C@@H](CC(C)C)C(=O)Nc1ccc(C(F)(F)F)cc1	74.6 µM	59.9 µM				
Cc1ccc(NC(=O)[C@H](CC(C)C)NC(=O)[C@H](CC(C)C)NC(=O)c2cc(Cl)ccc2O)cc1	30.7 µM	13.2 µM				
Cc1ccc(NC(=O)[C@H](CC(C)C)NC(=O)[C@H](CC(C)C)NC(=O)c2cc(Cl)ccc2OCc2ccccc2)cc1	87.7 µM	52.8 µM				
O=C(N[C@@H](Cc1ccccc1)C(=O)Nc1ccc(C(F)(F)F)cc1)c1cc(Cl)ccc1O	5.2 µM	4.5 µM				
CC(C)C[C@H](NC(=O)c1cc(Cl)ccc1O)C(=O)N[C@@H](CC(C)C)C(=O)Nc1ccc(Cl)c(Cl)c1	3.2 µM	2.6 µM	5.2 µM	4 µM	4.1 µM	inactive
CC(C)C[C@H](NC(=O)c1cc(Cl)ccc1O)C(=O)N[C@@H](CC(C)C)C(=O)Nc1ccccc1	20.1 µM	10.2 µM				
O=C(N[C@@H](Cc1ccccc1)C(=O)N[C@@H](Cc1ccccc1)C(=O)Nc1ccc(Cl)c(Cl)c1)c1cc(Cl)ccc1O	5.8 µM	3.1 µM	4.5 µM	3 µM	5.2 µM	
CC(C)C[C@H](NC(=O)c1cc(Cl)ccc1OCc1ccccc1)C(=O)N[C@@H](Cc1ccccc1)C(=O)Nc1ccc(Cl)c(Cl)c1	57.5 µM	45.4 µM				
CC(C)C[C@H](NC(=O)c1cc(Cl)ccc1O)C(=O)N[C@@H](CC(C)C)C(=O)N1CCOCC1	> 50 µM	54.9 µM				
CC(C)C[C@H](NC(=O)c1cc(Cl)ccc1OCc1ccccc1)C(=O)N[C@@H](CC(C)C)C(=O)N1CCOCC1	21 µM	20.1 µM				
O=C(N[C@@H](Cc1ccccc1)C(=O)N[C@@H](Cc1ccccc1)C(=O)Nc1ccc(Cl)c(Cl)c1)c1cc(Cl)ccc1OCc1ccccc1	9.9 µM	32.8 µM				
COc1ccc(NC(=O)[C@H](CC(C)C)NC(=O)[C@H](CC(C)C)NC(=O)c2cc(Cl)ccc2O)cc1	51 µM	23.3 µM				
O=C(N[C@@H](Cc1ccccc1)C(=O)N[C@@H](Cc1ccccc1)C(=O)Nc1ccc(C(F)(F)F)cc1)c1cc(Cl)ccc1OCc1ccccc1	12.7 µM	11.3 µM				
CC(C)C[C@H](NC(=O)c1cc(Cl)ccc1OCc1ccccc1)C(=O)N[C@@H](CC(C)C)C(=O)Nc1ccccc1	71.2 µM	48.9 µM				
CC(C)C[C@H](NC(=O)c1cc(Cl)ccc1O)C(=O)Nc1ccc(C(F)(F)F)cc1	5 µM	5 µM				
CC(C)C[C@H](NC(=O)c1cc(Cl)ccc1O)C(=O)N[C@@H](CC(C)C)C(=O)NC1CCCCC1	55.7 µM	38.2 µM				
CC(C)C[C@H](NC(=O)c1cc(Cl)ccc1OCc1ccccc1)C(=O)N[C@@H](CC(C)C)C(=O)NC1CCCCC1	19.8 µM	9.8 µM				
O=C(N[C@@H](Cc1ccccc1)C(=O)Nc1ccc(C(F)(F)F)cc1)c1cc(Cl)ccc1OCc1ccccc1	> 50 µM	31.5 µM				
